In ChEMBL document CHEMBL3867436, “Chemistry of Renieramycins. 15. Synthesis of 22-O-Ester Derivatives of Jorunnamycin A and Their Cytotoxicity against Non-Small-Cell Lung Cancer Cells” (J Nat Prod, 2016):

Key:
[1] = Cytotoxicity against human NCI-H292 cells assessed as decrease in cell viability after 72 hrs by MTT assay; format: functional, cell-based; conditions: NCI-H292, 72 h
Method in brief: (§1)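 Human NSCLC lines (ATCC) seeded at 2 × 10^3 cells/well, adhered overnight, then exposed 72 h to at least five concentrations of analogue in RPMI with ≤0.2% DMSO. MTT 0.5 mg/mL added for 4 h, formazan dissolved in DMSO, absorbance read at 570 nm. Viability relative to untreated cells. IC50 per experiment averaged over three independent triplicate runs on different days (mean ± SD). Cisplatin positive control.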

[2] = Cytotoxicity against human NCI-H460 cells assessed as decrease in cell viability after 72 hrs by MTT assay; format: functional, cell-based; conditions: NCI-H460, 72 h; method in brief: as §1

| SMILES | IC50 [1] | IC50 [2] |
| --- | --- | --- |
| COC1=C(C)C(=O)C2=C(C1=O)[C@H]1[C@@H]3CC4=C(C(=O)C(OC)=C(C)C4=O)[C@H](COC(=O)/C=C/c4ccc([N+](=O)[O-])cc4)N3[C@@H](C#N)[C@H](C2)N1C | 22 nM | 14 nM |
| COC1=C(C)C(=O)C2=C(C1=O)[C@H]1[C@@H]3CC4=C(C(=O)C(OC)=C(C)C4=O)[C@H](COC(=O)c4cccc(C(F)(F)F)c4)N3[C@@H](C#N)[C@H](C2)N1C | 49 nM | 30 nM |
| COC1=C(C)C(=O)C2=C(C1=O)[C@H]1[C@@H]3CC4=C(C(=O)C(OC)=C(C)C4=O)[C@H](COC(=O)/C=C/c4ccncc4)N3[C@@H](C#N)[C@H](C2)N1C | 20 nM | 20 nM |
| COC1=C(C)C(=O)C2=C(C1=O)[C@H]1[C@@H]3CC4=C(C(=O)C(OC)=C(C)C4=O)[C@H](COC(=O)/C=C/c4ccccc4Cl)N3[C@@H](C#N)[C@H](C2)N1C | 25 nM | 9 nM |
| COC1=C(C)C(=O)C2=C(C1=O)[C@H]1[C@@H]3CC4=C(C(=O)C(OC)=C(C)C4=O)[C@H](COC(=O)/C=C/c4c(F)c(F)c(F)c(F)c4F)N3[C@@H](C#N)[C@H](C2)N1C | 21 nM | 69 nM |
| COC1=C(C)C(=O)C2=C(C1=O)[C@H]1[C@@H]3CC4=C(C(=O)C(OC)=C(C)C4=O)[C@H](COC(=O)c4ccc(F)cc4)N3[C@@H](C#N)[C@H](C2)N1C | 56 nM | 22 nM |
| COC1=C(C)C(=O)C2=C(C1=O)[C@H]1[C@@H]3CC4=C(C(=O)C(OC)=C(C)C4=O)[C@H](COC(=O)c4ccccc4C(F)(F)F)N3[C@@H](C#N)[C@H](C2)N1C | 51 nM | 22 nM |
| COC1=C(C)C(=O)C2=C(C1=O)[C@H]1[C@@H]3CC4=C(C(=O)C(OC)=C(C)C4=O)[C@H](COC(=O)/C=C/c4ccc(F)cc4)N3[C@@H](C#N)[C@H](C2)N1C | 44 nM | 12 nM |
| COC1=C(C)C(=O)C2=C(C1=O)[C@H]1[C@@H]3CC4=C(C(=O)C(OC)=C(C)C4=O)[C@H](COC(=O)c4cccnc4)N3[C@@H](C#N)[C@H](C2)N1C | 6.4 nM | 6 nM |
| COC1=C(C)C(=O)C2=C(C1=O)[C@H]1[C@@H]3CC4=C(C(=O)C(OC)=C(C)C4=O)[C@H](COC(=O)/C=C/c4cccc(F)c4)N3[C@@H](C#N)[C@H](C2)N1C | 11 nM | 9.8 nM |
| COC1=C(C)C(=O)C2=C(C1=O)[C@H]1[C@@H]3CC4=C(C(=O)C(OC)=C(C)C4=O)[C@H](COC(=O)c4cccc(F)c4)N3[C@@H](C#N)[C@H](C2)N1C | 18 nM | 11 nM |
| COC1=C(C)C(=O)C2=C(C1=O)[C@H]1[C@@H]3CC4=C(C(=O)C(OC)=C(C)C4=O)[C@H](COC(=O)c4ccccn4)N3[C@@H](C#N)[C@H](C2)N1C | 3.7 nM | 2.2 nM |
| COC1=C(C)C(=O)C2=C(C1=O)[C@H]1[C@@H]3CC4=C(C(=O)C(OC)=C(C)C4=O)[C@H](COC(=O)/C=C/c4ccccc4)N3[C@@H](C#N)[C@H](C2)N1C | 19 nM | 18 nM |
| COC1=C(C)C(=O)C2=C(C1=O)[C@H]1[C@@H]3CC4=C(C(=O)C(OC)=C(C)C4=O)[C@H](COC(=O)CC(F)(F)F)N3[C@@H](C#N)[C@H](C2)N1C | 570 nM | 320 nM |
| COC1=C(C)C(=O)C2=C(C1=O)[C@H]1[C@@H]3CC4=C(C(=O)C(OC)=C(C)C4=O)[C@H](COC(=O)c4ccncc4)N3[C@@H](C#N)[C@H](C2)N1C | 1.1 nM | 1.6 nM |
| COC1=C(C)C(=O)C2=C(C1=O)[C@H]1[C@@H]3CC4=C(C(=O)C(OC)=C(C)C4=O)[C@H](COC(=O)c4ccc(C(F)(F)F)cc4)N3[C@@H](C#N)[C@H](C2)N1C | 60 nM | 24 nM |
| COC1=C(C)C(=O)C2=C(C1=O)[C@H]1[C@@H]3CC4=C(C(=O)C(OC)=C(C)C4=O)[C@H](COC(=O)c4ccccc4F)N3[C@@H](C#N)[C@H](C2)N1C | 30 nM | 10 nM |
| COC1=C(C)C(=O)C2=C(C1=O)[C@H]1[C@@H]3CC4=C(C(=O)C(OC)=C(C)C4=O)[C@H](CO)N3[C@@H](C#N)[C@H](C2)N1C | 220 nM | 160 nM |
| COC1=C(C)C(=O)C2=C(C1=O)[C@H]1[C@@H]3CC4=C(C(=O)C(OC)=C(C)C4=O)[C@H](COC(=O)/C=C/c4cccnc4)N3[C@@H](C#N)[C@H](C2)N1C | 4.9 nM | 2.8 nM |
| C/C=C(/C)C(=O)OC[C@H]1C2=C(C[C@H]3[C@H]4C5=C(C[C@@H]([C@H](C#N)N13)N4C)C(=O)C(C)=C(OC)C5=O)C(=O)C(C)=C(OC)C2=O [RENIERAMYCIN M] | 23 nM | 8.3 nM |
